PMC6396672 (OncoTargets and therapy, 2019)
Where two headings read alike, the source gives them in different places. Blank lines part the entries; values can stand above or below the compound they belong to.

Tests used:
MHCC97-L cells = test: MTT assay, cell survival; type: cell-based; settings: for IC50: MHCC97L
Procedure, shortened: (§1)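 Compounds were dissolved in DMSO and diluted in DMEM. Cells were treated at 0.01, 0.03, 0.1, 0.3, 1, 3 and 10 μmol/L, and viability was read by MTT. Inhibition rates were calculated, and IC25, IC50 and ICmax were derived by curve fitting.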

[1] = test system: MDR-related genes in MHCC97-H cells; test: qPCR of MDR-related genes; type: cell-based; settings: ARQ-197 at IC25 concentration
Procedure, shortened: (§2)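 Total RNA from treated HCC cells was extracted and reverse transcribed. Target mRNAs were measured by real-time qPCR with gene-specific primers and normalised to β-actin mRNA. EMT targets were E-cadherin, N-cadherin and vimentin; MDR targets were CYP3A4, MDR-1 and UGT1A9.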

L-02 cells = test: MTT assay, cell survival; type: cell-based
Procedure, shortened: as §1

PXR = settings: MHCC97-H cells, dose-dependent
HepG2 cells = test: MTT assay, cell survival; type: cell-based; settings: for IC50: Homo sapiens
Procedure, shortened: as §1

[2] = test system: EMT-related genes in MHCC97-H cells; test: qPCR of EMT-related genes; type: cell-based; settings: ARQ-197 at IC25 concentration
Procedure, shortened: as §2

ETS-1 = test: Gene reporter luciferase assay EBS-Luc; type: cell-based; settings: MHCC97-H cells, dose-dependent
MHCC97-H tumors = test: In vivo antitumor effect, subcutaneous tumor model; settings: nude mice
Procedure, shortened: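 Nude (T-cell-deficient) mice, aged 4–6 weeks, were injected subcutaneously with 1×10^6 MHCC97-H cells per animal. Treatment started 3–4 days after injection: sorafenib 2 mg/kg given orally every 2 days, ten doses over 21 days. Mice were then harvested and tumour volumes or weights measured. Inhibition rates were calculated from tumour volume or weight.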

LM-3 cells = test: MTT assay, cell survival; type: cell-based
Procedure, shortened: as §1

MHCC97-H cells = test: MTT assay, cell survival; type: cell-based; settings: for IC50: Homo sapiens, MHCC97H
Procedure, shortened: as §1

[3] = Clearance of sorafenib in cultured cells by LC-MS/MS; type: in vitro ADME; settings: human, MHCC97-L cells (cultured HCC cells), Half-life of sorafenib (t1/2)
Procedure, shortened: (§3)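 Cultured human HCC cells (with or without the co-treatment or siRNA named in the line) were exposed to sorafenib at 1 μmol/L for 12 hours, then harvested at set time points. Samples were extracted with acetonitrile, and the remaining sorafenib was quantified by LC-MS/MS. Half-life (t1/2) was calculated from the decline over time.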

[4] = as above; type: in vitro ADME; settings: human, LM-3 cells (cultured HCC cells), Half-life of sorafenib (t1/2), LM-3 cultured cells
Procedure, shortened: as §3

[5] = test system: subcutaneous MHCC97-H tumors; test: Clearance of sorafenib in subcutaneous tumor by LC-MS/MS; type: in vivo, nude mice; settings: PXR siRNA +siRNA
Procedure, shortened: (§4)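 Nude mice (T-cell deficient, 4–6 weeks) carried subcutaneous tumours grown from injected HCC cells; siRNA sequences were described in earlier work. Sorafenib solution was injected into the tumours, and tissue was harvested at set time points. Samples were extracted with acetonitrile, and residual sorafenib was quantified by LC-MS/MS. t1/2 was obtained by curve fitting.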

[6] = Clearance of sorafenib in cultured cells by LC-MS/MS; type: in vitro ADME; settings: human, MHCC97-H cells (cultured HCC cells), Half-life of sorafenib (t1/2)
Procedure, shortened: as §3

[7] = as above; type: in vitro ADME; settings: human, HepG2 cells (cultured HCC cells), Half-life of sorafenib (t1/2)
Procedure, shortened: as §3

subcutaneous LM-3 tumors = test: Clearance of sorafenib in subcutaneous tumor by LC-MS/MS; type: in vivo, nude mice; settings: LM-3 subcutaneous tumor, ETS-1 siRNA
Procedure, shortened: as §4

expression of Cyp3a4 (mRNA) [1]: decreased | luciferase activity of DR3-Luc reporter (PXR): inhibited | luciferase activity of EBS-Luc reporter (ETS-1): inhibited
SMILES: O=C1NC(=O)[C@@H](c2cn3c4c(cccc24)CCC3)[C@@H]1c1c[nH]c2ccccc12 [ARQ-197]
IC25 values (MHCC97-L cells; MHCC97-L, MTT): 1.29 ± 0.52 µM | IC50 (MHCC97-L cells; read-out: IC50 values, MHCC97-L, MTT): 4.63 ± 0.93 µM | expression of Mdr-1 (mRNA) [1]: decreased | expression of Ugt1a9 (mRNA) [1]: decreased | IC50 (L-02 cells; Homo sapiens, L02, read-out: IC50 values): 7.59 ± 0.78 µM | IC25 values (L-02 cells; L-02, MTT): 3.44 ± 0.24 µM | IC25 values (HepG2 cells; HepG2, MTT): 0.23 ± 0.07 µM | ICmax values (maximum action concentration) (HepG2 cells; HepG2, MTT): 9.55 ± 0.57 µmol/L | IC50 (HepG2 cells; HepG2, read-out: IC50 values, HepG2, MTT): 1.99 ± 0.47 µM | expression of E-cadherin (mRNA) [2]: enhanced | expression of N-cadherin (mRNA) [2]: decreased | expression of vimentin (mRNA) [2]: decreased | effect of ARQ-197 on the antitumor effect of sorafenib in vivo (MHCC97-H tumors; 3 mg/kg ARQ-197 + 2 mg/kg sorafenib compared to sorafenib alone, MHCC97-H tumors): significantly enhanced the antitumor effect of sorafenib | subcutaneous growth of MHCC97-H tumors (MHCC97-H tumors; 3 mg/kg ARQ-197, oral, compared to vehicle controls): inhibited the subcutaneous growth of MHCC97-H tumors | IC50 (LM-3 cells; LM3, read-out: IC50 values, LM-3, MTT): 0.67 ± 0.16 µM | IC25 values (LM-3 cells; LM-3, MTT): 0.08 ± 0.02 µM | ICmax values (maximum action concentration) (LM-3 cells; LM-3, MTT): 4.62 ± 0.80 µmol/L | IC50 (MHCC97-H cells; read-out: IC50 values, MHCC97-H, MTT): 0.76 ± 0.22 µM | IC25 values (MHCC97-H cells; MHCC97-H, MTT): 0.09 ± 0.01 µM | ICmax values (maximum action concentration) (MHCC97-H cells; MHCC97-H, MTT): 3.56 ± 0.65 µmol/L

half-life at 1 μmol/L ([3]; ARQ-197): 12.6 ± 0.18 h | half-life at 1 μmol/L ([3]; solvent control): 10.2 ± 0.51 h | half-life at 1 μmol/L ([4]; ARQ-197): 14.4 ± 0.67 h | half-life at 1 μmol/L ([4]; ETS-1 siRNA): 15.6 ± 0.46 h | half-life at 1 μmol/L ([4]; ETS-1 siRNA +ARQ-197): 15.2 ± 0.18 h | half-life at 1 μmol/L ([4]; PXR siRNA): 18 ± 0.25 h | half-life at 1 μmol/L ([4]; PXR siRNA +siRNA): 18.4 ± 0.67 h | half-life at 1 μmol/L ([4]; solvent control): 9.93 ± 0.57 h | Half-life of sorafenib (t1/2) [5]: 40.13 ± 0.83 h | half-life at 1 μmol/L ([6]; ARQ-197): 13.6 ± 0.65 h | half-life at 1 μmol/L ([6]; ETS-1 siRNA): 13.8 ± 0.84 h | half-life at 1 μmol/L ([6]; ETS-1 siRNA +ARQ-197): 13.5 ± 0.23 h | half-life at 1 μmol/L ([6]; PXR siRNA): 17.7 ± 0.91 h | half-life at 1 μmol/L ([6]; PXR siRNA +siRNA): 17.6 ± 0.88 h | half-life at 1 μmol/L ([6]; solvent control): 9.08 ± 0.43 h | half-life at 1 μmol/L ([7]; ARQ-197): 12.5 ± 0.62 h | half-life at 1 μmol/L ([7]; solvent control): 9.62 ± 0.82 h | Half-life of sorafenib (t1/2) (subcutaneous LM-3 tumors): 39.45 ± 0.74 h
SMILES: CNC(=O)c1cc(Oc2ccc(NC(=O)Nc3ccc(Cl)c(C(F)(F)F)c3)cc2)ccn1 [sorafenib]
IC50 (MHCC97-L cells; read-out: IC50 values of sorafenib, MHCC97-L, ARQ-197): 0.97 ± 0.39 µM | IC50 (MHCC97-L cells; read-out: IC50 values of sorafenib, MHCC97-L, solvent control): 2.73 ± 0.4 µM | IC50 (HepG2 cells; HepG2, read-out: IC50 values of sorafenib, HepG2, solvent control): 1.68 ± 0.42 µM | IC50 (LM-3 cells; LM3, read-out: IC50 values of sorafenib, LM-3, solvent control): 1.29 ± 0.25 µM | IC50 (MHCC97-H cells; read-out: IC50 values of sorafenib, MHCC97-H, solvent control): 1.39 ± 0.46 µM
